From ChEMBL document CHEMBL3046529, “Chiral gamma-aryl-1H-1,2,4-triazole derivatives as highly potential antifungal agents: Design, synthesis, structure, and in vitro fungicidal activities” (J Agric Food Chem, 2008)

Legend:
Format in all cases: functional
Details in all cases: read-out: GI
Botrytis cinerea = assay: In vitro fungicidal activity against Botryotinia fuckeliana assessed as mycelial growth inhibition at 100 mg/l at 26 degC after 48 hr by agar diffusion assay
How it was run: (§1)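 Compound is dissolved in DMF and added aseptically to autoclaved agar that has cooled to about 45-50 °C, giving 100 mg/L in the medium. Solvent never exceeds […]. Plain medium is the blank. A 5 mm mycelial plug, cut from the margin of an actively growing colony, goes in the plate centre. Three replicate plates are sealed and kept at 26 °C in darkness. Colony diameter is read at 48 h. Inhibition % = (control − treated diameter)/control diameter.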

Fusarium graminearum = assay: In vitro fungicidal activity against Fusarium graminearum assessed as mycelial growth inhibition at 100 mg/l at 26 degC after 48 hr by agar diffusion assay; how it was run: as §1
Rhizoctonia solani = assay: In vitro fungicidal activity against Rhizoctonia solani assessed as mycelial growth inhibition at 100 mg/l at 26 degC after 48 hr by agar diffusion assay; how it was run: as §1
Dothiorella gregaria = assay: In vitro fungicidal activity against Dothiorella gregaria assessed as mycelial growth inhibition at 100 mg/l at 26 degC after 48 hr by agar diffusion assay; how it was run: as §1
Colletotrichum gossypii = assay: In vitro fungicidal activity against Colletotrichum gossypii assessed as mycelial growth inhibition at 100 mg/l at 26 degC after 48 hr by agar diffusion assay; how it was run: as §1
Fusarium oxysporum = assay: In vitro fungicidal activity against Fusarium oxysporum assessed as mycelial growth inhibition at 100 mg/l at 26 degC after 48 hr by agar diffusion assay; how it was run: as §1

CC[C@H](CCn1cncn1)c1ccccc1
inhibition of growth at 100 µg/mL (Botrytis cinerea): 52% | inhibition of growth at 100 µg/mL (Fusarium graminearum): 60% | inhibition of growth at 100 µg/mL (Rhizoctonia solani): 80% | inhibition of growth at 100 µg/mL (Dothiorella gregaria): 81% | inhibition of growth at 100 µg/mL (Colletotrichum gossypii): 70% | inhibition of growth at 100 µg/mL (Fusarium oxysporum): 60%

CC[C@@H](CCn1cncn1)c1ccccc1
inhibition of growth at 100 µg/mL (Botrytis cinerea): 52% | inhibition of growth at 100 µg/mL (Fusarium graminearum): 63% | inhibition of growth at 100 µg/mL (Rhizoctonia solani): 75% | inhibition of growth at 100 µg/mL (Dothiorella gregaria): 60% | inhibition of growth at 100 µg/mL (Colletotrichum gossypii): 50% | inhibition of growth at 100 µg/mL (Fusarium oxysporum): 55%

CC[C@H](CCn1cncn1)c1ccc(F)cc1
inhibition of growth at 100 µg/mL (Botrytis cinerea): 36% | inhibition of growth at 100 µg/mL (Fusarium graminearum): 63% | inhibition of growth at 100 µg/mL (Rhizoctonia solani): 82% | inhibition of growth at 100 µg/mL (Dothiorella gregaria): 82% | inhibition of growth at 100 µg/mL (Colletotrichum gossypii): 78% | inhibition of growth at 100 µg/mL (Fusarium oxysporum): 50%

CC[C@@H](CCn1cncn1)c1ccc(F)cc1
inhibition of growth at 100 µg/mL (Botrytis cinerea): 52% | inhibition of growth at 100 µg/mL (Fusarium graminearum): 56% | inhibition of growth at 100 µg/mL (Rhizoctonia solani): 85% | inhibition of growth at 100 µg/mL (Dothiorella gregaria): 75% | inhibition of growth at 100 µg/mL (Colletotrichum gossypii): 65% | inhibition of growth at 100 µg/mL (Fusarium oxysporum): 60%

CC[C@H](CCn1cncn1)c1ccc(Cl)cc1
inhibition of growth at 100 µg/mL (Botrytis cinerea): 94% | inhibition of growth at 100 µg/mL (Fusarium graminearum): 76% | inhibition of growth at 100 µg/mL (Rhizoctonia solani): 85% | inhibition of growth at 100 µg/mL (Dothiorella gregaria): 93% | inhibition of growth at 100 µg/mL (Colletotrichum gossypii): 97% | inhibition of growth at 100 µg/mL (Fusarium oxysporum): 91%

CC[C@@H](CCn1cncn1)c1ccc(Cl)cc1
inhibition of growth at 100 µg/mL (Botrytis cinerea): 84% | inhibition of growth at 100 µg/mL (Fusarium graminearum): 73% | inhibition of growth at 100 µg/mL (Rhizoctonia solani): 83% | inhibition of growth at 100 µg/mL (Dothiorella gregaria): 80% | inhibition of growth at 100 µg/mL (Colletotrichum gossypii): 85% | inhibition of growth at 100 µg/mL (Fusarium oxysporum): 80%

CC[C@H](CCn1cncn1)c1ccc(OC)cc1
inhibition of growth at 100 µg/mL (Botrytis cinerea): 30% | inhibition of growth at 100 µg/mL (Fusarium graminearum): 66% | inhibition of growth at 100 µg/mL (Rhizoctonia solani): 60% | inhibition of growth at 100 µg/mL (Dothiorella gregaria): 82% | inhibition of growth at 100 µg/mL (Colletotrichum gossypii): 55% | inhibition of growth at 100 µg/mL (Fusarium oxysporum): 65%

CC[C@@H](CCn1cncn1)c1ccc(OC)cc1
inhibition of growth at 100 µg/mL (Botrytis cinerea): 30% | inhibition of growth at 100 µg/mL (Fusarium graminearum): 42% | inhibition of growth at 100 µg/mL (Rhizoctonia solani): 73% | inhibition of growth at 100 µg/mL (Dothiorella gregaria): 45% | inhibition of growth at 100 µg/mL (Colletotrichum gossypii): 50% | inhibition of growth at 100 µg/mL (Fusarium oxysporum): 40%

CCC[C@H](CCn1cncn1)c1ccccc1
inhibition of growth at 100 µg/mL (Botrytis cinerea): 98% | inhibition of growth at 100 µg/mL (Fusarium graminearum): 83% | inhibition of growth at 100 µg/mL (Rhizoctonia solani): 97% | inhibition of growth at 100 µg/mL (Dothiorella gregaria): 100% | inhibition of growth at 100 µg/mL (Colletotrichum gossypii): 92% | inhibition of growth at 100 µg/mL (Fusarium oxysporum): 80%

CCC[C@@H](CCn1cncn1)c1ccccc1
inhibition of growth at 100 µg/mL (Botrytis cinerea): 44% | inhibition of growth at 100 µg/mL (Fusarium graminearum): 52% | inhibition of growth at 100 µg/mL (Rhizoctonia solani): 78% | inhibition of growth at 100 µg/mL (Dothiorella gregaria): 67% | inhibition of growth at 100 µg/mL (Colletotrichum gossypii): 75% | inhibition of growth at 100 µg/mL (Fusarium oxysporum): 55%
